{
  "source": "ChEMBL document CHEMBL4261516",
  "about": "“Design, synthesis and pharmacological evaluation of new 2-oxo-quinoline derivatives containing α-aminophosphonates as potential antitumor agents” (Medchemcomm, 2017)",
  "key": {"[1]": {"system": "HepG2", "experiment": "Upregulation of p53 expression in human HepG2 cells after 48 hrs by Western blot method", "format": "functional, cell-based"}, "[2]": {"system": "HepG2", "experiment": "Cell cycle arrest in human HepG2 cells assessed as accumulation at G1 phase at 10 uM after 48 hrs by propidium iodide staining-based flow cytometric method (reference value: 50.47%)", "format": "functional"}, "[3]": {"system": "HepG2", "experiment": "Upregulation of p27 expression in human HepG2 cells after 48 hrs by Western blot method", "format": "functional, cell-based"}, "[4]": {"system": "HepG2", "experiment": "Cell cycle arrest in human HepG2 cells assessed as accumulation at G2 phase at 10 uM after 48 hrs by propidium iodide staining-based flow cytometric method (reference value: 19.04%)", "format": "functional"}, "[5]": {"system": "HepG2", "experiment": "Induction of apoptosis in human HepG2 cells assessed as upregulation of reactive oxygen species generation at 10 uM by DCFH-DA/DAPI staining-based fluorescence microscopic method", "format": "functional, cell-based"}, "[6]": {"system": "HepG2", "experiment": "Induction of apoptosis in human HepG2 cells assessed as necrotic cells at 12 uM after 24 hrs by annexin V/[…] staining-based fluorescent microscopic method (reference value: 0.28%)", "format": "functional"}, "[7]": {"system": "HepG2", "experiment": "Induction of apoptosis in human HepG2 cells assessed as early apoptotic cells at 12 uM after 24 hrs by annexin V/[…] staining-based fluorescent microscopic method (reference value: 6.50%)", "format": "functional"}, "[8]": {"system": "HepG2", "experiment": "Induction of apoptosis in human HepG2 cells assessed as pycnosis at 10 uM after 24 hrs by acridine orange/ethidium bromide staining-based fluorescent microscopic method", "format": "functional, cell-based", "outline": "(§1)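 Cells were plated at 5×10^4 cells/mL on sterile cover slips. Medium was replaced with fresh medium containing 10% FBS plus compound. After treatment, cover slips were inverted onto slides with acridine orange/ethidium bromide stain and viewed by fluorescence microscopy.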"}, "[9]": {"system": "HepG2", "experiment": "Induction of apoptosis in human HepG2 cells assessed as early apoptotic cells at 10 uM after 24 hrs by annexin V/[…] staining-based fluorescent microscopic method (reference value: 6.50%)", "format": "functional"}, "[10]": {"system": "HepG2", "experiment": "Disruption of mitochondrial membrane potential in human HepG2 cells at 10 uM after 12 hrs by JC1 staining-based fluorescent microscopic method", "format": "functional, cell-based"}, "[11]": {"system": "HepG2", "experiment": "Cell cycle arrest in human HepG2 cells assessed as accumulation at G2 phase at 12 uM after 48 hrs by propidium iodide staining-based flow cytometric method (reference value: 19.04%)", "format": "functional"}, "[12]": {"system": "HepG2", "experiment": "Induction of apoptosis in human HepG2 cells assessed as upregulation of PARP levels at 8 to 12 uM after 24 hrs by Western blot method", "format": "functional, cell-based"}, "[13]": {"system": "HepG2", "experiment": "Induction of apoptosis in human HepG2 cells assessed as upregulation of caspase-9 levels at 8 to 12 uM after 24 hrs by Western blot method", "format": "functional, cell-based", "outline": "(§2)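 Treated HepG2 cells were lysed on ice in 1% SDS/Tris-HCl pH 7.5 buffer with EDTA, NaCl, PMSF, leupeptin and trypsin inhibitor, then cleared at 12,000 × g for 5 min. Protein was quantified by BCA, and 40–50 µg was run on 12% SDS-PAGE and blotted to PVDF. Membranes were blocked with 5% milk, incubated with primary antibody overnight at 4 °C and HRP secondary for 1 h. Detection by chemiluminescence with densitometry.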"}, "[14]": {"system": "HepG2", "experiment": "Induction of apoptosis in human HepG2 cells assessed as late apoptotic cells at 10 uM after 24 hrs by annexin V/[…] staining-based fluorescent microscopic method (reference value: 1.91%)", "format": "functional"}, "[15]": {"system": "HepG2", "experiment": "Cell cycle arrest in human HepG2 cells assessed as accumulation at G1 phase at 8 uM after 48 hrs by propidium iodide staining-based flow cytometric method (reference value: 50.47%)", "format": "functional"}, "[16]": {"system": "HepG2", "experiment": "Induction of apoptosis in human HepG2 cells assessed as downregulation of Bcl-2 levels at 8 to 12 uM after 24 hrs by Western blot method", "format": "functional, cell-based", "outline": "as §2"}, "[17]": {"system": "HepG2", "experiment": "Induction of apoptosis in human HepG2 cells assessed as viable cells at 8 uM after 24 hrs by annexin V/[…] staining-based fluorescent microscopic method (reference value: 91.31%)", "format": "functional", "conditions": "HepG2, 24 h, read-out: Activity"}, "[18]": {"system": "HepG2", "experiment": "Induction of apoptosis in human HepG2 cells assessed as viable cells at 10 uM after 24 hrs by annexin V/[…] staining-based fluorescent microscopic method (reference value: 91.31%)", "format": "functional", "conditions": "HepG2, 24 h, read-out: Activity"}, "[19]": {"system": "HepG2", "experiment": "Induction of apoptosis in human HepG2 cells assessed as necrotic cells at 10 uM after 24 hrs by annexin V/[…] staining-based fluorescent microscopic method (reference value: 0.28%)", "format": "functional"}, "[20]": {"system": "HepG2", "experiment": "Induction of apoptosis in human HepG2 cells assessed as upregulation of Bax levels at 8 to 12 uM after 24 hrs by Western blot method", "format": "functional, cell-based", "outline": "as §2"}, "[21]": {"system": "HepG2", "experiment": "Induction of apoptosis in human HepG2 cells assessed as late apoptotic cells at 12 uM after 24 hrs by annexin V/[…] staining-based fluorescent microscopic method (reference value: 1.91%)", "format": "functional"}, "[22]": {"system": "HepG2", "experiment": "Induction of apoptosis in human HepG2 cells assessed as membrane blebbing at 10 uM after 24 hrs by acridine orange/ethidium bromide staining-based fluorescent microscopic method", "format": "functional, cell-based", "outline": "as §1"}, "[23]": {"system": "HepG2", "experiment": "Cell cycle arrest in human HepG2 cells assessed as accumulation at G2 phase at 8 uM after 48 hrs by propidium iodide staining-based flow cytometric method (reference value: 19.04%)", "format": "functional"}, "[24]": {"system": "HepG2", "experiment": "Cell cycle arrest in human HepG2 cells assessed as accumulation at G2/M phase after 48 hrs by propidium iodide staining-based flow cytometric method", "format": "functional"}, "[25]": {"system": "HepG2", "experiment": "Induction of apoptosis in human HepG2 cells assessed as viable cells at 12 uM after 24 hrs by annexin V/[…] staining-based fluorescent microscopic method (reference value: 91.31%)", "format": "functional", "conditions": "HepG2, 24 h, read-out: Activity"}, "[26]": {"system": "HepG2", "experiment": "Cytotoxicity against human HepG2 cells after 48 hrs by MTT assay", "format": "functional, cell-based", "conditions": "HepG2, 48 h", "outline": "(§3)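 HepG2, SK-OV-3, NCI-H460 and HL 7702 lines grown as monolayers in DMEM with 10% FBS plus penicillin/streptomycin at 37 °C, 5% CO2. Exponentially growing cells were seeded and exposed to the indicated concentrations for 48 h. MTT was then added for 4 h at 37 °C, formazan was dissolved in DMSO, and OD was read at 490 nm. Each concentration was run in triplicate wells, with three independent runs per line.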"}, "[27]": {"system": "HepG2", "experiment": "Cell cycle arrest in human HepG2 cells assessed as accumulation at S phase at 10 uM after 48 hrs by propidium iodide staining-based flow cytometric method (reference value: 30.49%)", "format": "functional"}, "[28]": {"system": "HepG2", "experiment": "Induction of apoptosis in human HepG2 cells assessed as late apoptotic cells at 8 uM after 24 hrs by annexin V/[…] staining-based fluorescent microscopic method (reference value: 1.91%)", "format": "functional"}, "[29]": {"system": "HepG2", "experiment": "Cell cycle arrest in human HepG2 cells assessed as accumulation at S phase at 8 uM after 48 hrs by propidium iodide staining-based flow cytometric method (reference value: 30.49%)", "format": "functional"}, "[30]": {"system": "L02", "experiment": "Cytotoxicity against human HL-7702 cells after 48 hrs by MTT assay", "format": "cell-based", "conditions": "L02, 48 h", "outline": "as §3"}, "[31]": {"system": "HepG2", "experiment": "Cell cycle arrest in human HepG2 cells assessed as accumulation at S phase at 12 uM after 48 hrs by propidium iodide staining-based flow cytometric method (reference value: 30.49%)", "format": "functional"}, "[32]": {"system": "HepG2", "experiment": "Cell cycle arrest in human HepG2 cells assessed as accumulation at G1 phase at 12 uM after 48 hrs by propidium iodide staining-based flow cytometric method (reference value: 50.47%)", "format": "functional"}},
  "note": "Activity calls are given as the source filed them. No cut-off for these calls is given here.",
  "data": [
    {"smiles": "CCOP(=O)(Cc1ccc(/N=C/c2cc3cc(C)ccc3[nH]c2=O)cc1)OCC", "values": [
      {"measurement": "Activity", "setting": "[1]", "result": "Dose-dependent effect"},
      {"measurement": "Activity", "setting": "[2]", "result": 33.91, "unit": "%"},
      {"measurement": "Activity", "setting": "[3]", "result": "Dose-dependent effect"},
      {"measurement": "Activity", "setting": "[4]", "result": 36.92, "unit": "%"},
      {"measurement": "Activity", "setting": "[5]", "result": "Active"},
      {"measurement": "Activity", "setting": "[6]", "result": 0.57, "unit": "%"},
      {"measurement": "Activity", "setting": "[7]", "result": 43.07, "unit": "%"},
      {"measurement": "Activity", "setting": "[8]", "result": "Active"},
      {"measurement": "Activity", "setting": "[9]", "result": 34.38, "unit": "%"},
      {"measurement": "Activity", "setting": "[10]", "result": "Active"},
      {"measurement": "Activity", "setting": "[11]", "result": 46.77, "unit": "%"},
      {"measurement": "Activity", "setting": "[12]", "result": "Active"},
      {"measurement": "Activity", "setting": "[13]", "result": "Active"},
      {"measurement": "Activity", "setting": "[14]", "result": 9.24, "unit": "%"},
      {"measurement": "Activity", "setting": "[15]", "result": 35.31, "unit": "%"},
      {"measurement": "Activity", "setting": "[16]", "result": "Active"},
      {"measurement": "viability at 8 µM", "setting": "[17]", "result": 62.5, "unit": "%"},
      {"measurement": "viability at 10 µM", "setting": "[18]", "result": 56.3, "unit": "%"},
      {"measurement": "Activity", "setting": "[19]", "result": 0.12, "unit": "%"},
      {"measurement": "Activity", "setting": "[20]", "result": "Active"},
      {"measurement": "Activity", "setting": "[21]", "result": 11.83, "unit": "%"},
      {"measurement": "Activity", "setting": "[22]", "result": "Active"},
      {"measurement": "Activity", "setting": "[23]", "result": 34.68, "unit": "%"},
      {"measurement": "Activity", "setting": "[24]", "result": "Dose-dependent effect"},
      {"measurement": "viability at 12 µM", "setting": "[25]", "result": 44.5, "unit": "%"},
      {"measurement": "IC50", "setting": "[26]", "result": 9.99, "unit": "µM"},
      {"measurement": "Activity", "setting": "[27]", "result": 29.16, "unit": "%"},
      {"measurement": "Activity", "setting": "[28]", "result": 15.49, "unit": "%"},
      {"measurement": "Activity", "setting": "[29]", "result": 30.01, "unit": "%"},
      {"measurement": "IC50", "setting": "[30]", "result": "> 100", "unit": "µM"},
      {"measurement": "Activity", "setting": "[31]", "result": 27.49, "unit": "%"},
      {"measurement": "Activity", "setting": "[32]", "result": 25.75, "unit": "%"}
    ]}
  ]
}
